Source: ChEMBL document CHEMBL4334455, “Synthesis of Usnic Acid Derivatives and Evaluation of Their Antiproliferative Activity against Cancer Cells” (J Nat Prod, 2019)
Calls of active or inactive are those of the source. The calls are words filed in the database; no cut-off is given here.

Legend:
MCF7 [1] = experiment: Induction of cell cycle arrest in human MCF7 cells assessed as accumulation of cells at G2/M phase at 8.7 uM after 24 hrs by Propidium iodide staining based flow cytometric analysis (reference value: 27 +/- 2.97%); type: functional
MCF7 [2] = experiment: Induction of cell cycle arrest in human MCF7 cells assessed as accumulation of cells at G2/M phase at 2.9 uM after 24 hrs by Propidium iodide staining based flow cytometric analysis (reference value: 27 +/- 2.97%); type: functional
PC-3 [3] = experiment: Anticlonogenic activity against human PC3 cells assessed as reduction in colony formation at 2.9 to 11.6 uM incubated for 24 hrs followed by recovery period of 2 weeks by culturing cells in drug-free medium by crystal violet staining based assay; type: functional, cell-based
How it was run: (§1)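 Cells (1 × 10⁶) plated, after 24 h given fresh medium with derivative at 1, 2, 3 or 4 μg mL⁻¹ for 24 h; then trypsinized, counted, 8 × 10² replated into two plates in compound-free medium. After 2 weeks fixed with 6.0% glutaraldehyde, stained with 0.5% crystal violet; colonies of ≥50 cells counted. Mean ± SE of three experiments in duplicate.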

MCF7 [4] = experiment: Anticlonogenic activity against human MCF7 cells assessed as proportion of colony forming cells at 11.6 uM incubated for 24 hrs followed by recovery period of 2 weeks by culturing cells in drug-free medium by crystal violet staining based assay relative to control; type: functional; how it was run: as §1
HeLa [5] = experiment: Antiproliferative activity against human HeLa cells assessed as reduction in cell viability after 24 hrs by MTT assay; type: functional, cell-based
How it was run: (§2)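 Cells seeded at 4 × 10³/well for 24 h runs and for PC-3, or 2 × 10³/well for MCF-7 and HeLa 48 h runs, and attached overnight. Medium replaced with compound-containing medium for 24 or 48 h. MTT (4 mg mL⁻¹) added for the final 3 h, formazan dissolved in DMSO, absorbance read at 570 nm (reference 660 nm). IC₅₀ calculated from at least three independent experiments in duplicate, mean ± SE.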

MCF7 [6] = experiment: Induction of cytoplasmic vacuolization in human MCF7 cells at 8.7 uM after 24 to 48 hrs by TEM analysis; type: functional, cell-based
How it was run: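 MCF-7 cells (2 × 10⁵) attached overnight, then exposed to 8.7 μM derivative or DMSO for 24 or 48 h at 37 °C. Fixed in ice-cold 2.5% fixative; ultrathin 45 nm sections stained with uranyl acetate and lead citrate, imaged by TEM at 1650×.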

MCF7 [7] = experiment: Antiproliferative activity against human MCF7 cells assessed as reduction in cell viability after 48 hrs by MTT assay; type: functional, cell-based; conditions: Homo sapiens, MCF7, 48 h; how it was run: as §2
MCF7 [8] = experiment: Induction of apoptosis in human MCF7 cells at 2.9 uM after 48 hrs by Annexin-V/7-AAD staining based flow cytometric analysis relative to control; type: functional
How it was run: (§3)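 MCF-7 cells treated 48 h, stained with annexin V and 7-AAD (Muse annexin V and dead cell kit), and apoptotic and necrotic fractions counted by flow cytometry. Mean ± SE of three independent experiments; ANOVA with Bonferroni post hoc test.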

MCF7 [9] = experiment: Induction of apoptosis in human MCF7 cell at 8.7 uM after 48 hrs by Annexin-V/7-AAD staining based flow cytometric analysis relative to control; type: functional; how it was run: as §3
HeLa [10] = experiment: Induction of cell cycle arrest in human HeLa cells assessed as accumulation of cells at G0/G1 phase 2.9 to 8.7 uM after 24 hrs by propidium iodide staining based flow cytometric analysis (reference value: 44%); type: functional
MCF7 [11] = experiment: Induction of vacuolization in human MCF7 cells assessed as increase in LAMP1 expression at 8.7 uM by Western blot analysis relative to control; type: functional
How it was run: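 Lysates were cleared, run on SDS-PAGE and blotted to PVDF, then probed for LAMP1. Blocking was 5% milk in PBS, primary antibody overnight at 4 °C, secondary 1 h at room temperature. Blots were stripped, reprobed for β-actin, and densitometry was corrected for loading.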

PC-3 [12] = experiment: Antiproliferative activity against human PC3 cells assessed as reduction in cell viability after 24 hrs by MTT assay; type: functional, cell-based; conditions: PC-3, 24 h; how it was run: as §2
MCF7 [13] = experiment: Antiproliferative activity against human MCF7 cells assessed as reduction in cell viability at 8.7 uM after 24 hrs in presence of 10 uM Na+/H+ exchange inhibitor, amiloride by MTT assay; type: functional, cell-based

| IC50 (HeLa [5]) | IC50 (MCF7 [7]) | IC50 (PC-3 [12]) | SMILES | Activity (MCF7 [1]) | Activity (MCF7 [2]) | inhibition (PC-3 [3]) | Activity (MCF7 [4]) | Activity (MCF7 [6]) | fold change (FC) (MCF7 [8]) | fold change (FC) (MCF7 [9]) | Activity (HeLa [10]) | fold change (FC) (MCF7 [11]) | inhibition (MCF7 [13]) |
| --- | --- | --- | --- | --- | --- | --- | --- | --- | --- | --- | --- | --- | --- |
| 1000 nM | 2500 nM | 3200 nM | CC(=O)c1c(O)c(C)c(O)c2c1OC1=Cc3onc(C)c3C(=O)[C@]12C | 14.65% | 16.4% | Active | <50% | Active | 2 | 3 | 51 - 65% | 5.1 | Active |
| 1000 nM | 2900 nM | 3400 nM | CC(=O)c1c(O)c(C)c(O)c2c1OC1=Cc3onc(C)c3C(=O)C12C (racemic) | 14.02% | 16.2% | Active | <50% | Active | 2 | 3 | 51 - 65% | 1.8 | Active |
